Results on 15 molecules are retold here after ChEMBL document CHEMBL1212879, “Synthesis and T-type calcium channel blocking activity of novel diphenylpiperazine compounds, and evaluation of in vivo analgesic activity” (Bioorg Med Chem, 2010).

In general, inhibition refers to how much of the control response was suppressed. One may read the IC50 as the point on the concentration scale where inhibition reaches its midpoint. The term Kd denotes the equilibrium constant for the complex coming apart.

The source made the active and inactive calls.

The target of assay [1] is Voltage-dependent N-type calcium channel subunit alpha-1B (Homo sapiens) (UniProt Q00975). The assay can be described thus: Inhibition of N-type Alpha-1B channel expressed in HEK293 cells by whole-cell patch-clamp method. It counts as cell-based. The note with it: concentration not given here. On the set-up: concentration or dose not given beside the values.
Assay [2] has as its target T1, Voltage-dependent T-type calcium channel subunit alpha-1G (Homo sapiens, UniProt O43497). Briefly: Inhibition of T-type alpha1G channel expressed in HEK293 cells by whole-cell patch-clamp method. The format is cell-based. The essentials: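 HEK293 cells stably expressing α1G (Cav3.1); whole-cell patch clamp. External solution in mM: 140 NaCl, 2 CaCl2, 10 Hepes, 10 glucose, pH 7.4.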
For orientation: In patch-clamp work, channel activity is measured electrically.

In assay [3] the target is Voltage-dependent N-type calcium channel subunit alpha-1B (Homo sapiens) (UniProt Q00975). Briefly: Inhibition of N-type Alpha-1B channel expressed in HEK293 cells at 10 uM by whole-cell patch-clamp method. The format is cell-based.
A short description of assay [4]: Inhibition of T-type Cav3 channel. The essentials:
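Whole-cell patch clamp on HEK293 cells stably expressing Cav3.1 (α1G). External solution was 140 mM NaCl, 2 mM CaCl2, 10 mM Hepes and 10 mM glucose, pH 7.4. Currents were evoked every 15 s by a 50 ms depolarizing voltage step.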

Assay [5] has as its system Rattus norvegicus. Briefly: Analgesic activity against formalin-induced inflammatory pain in rat assessed as reduction of pain behavior time at 60 µg/ 10 ul, sc administered after 10 mins at 5 mins intervals (reference value: 47.05 +/- 8.53 seconds). It counts as functional.
The test system of assay [6] is Rattus norvegicus. Briefly: Antinociceptive activity against von Frey hair mechanically stimulated neuropathic pain in rat assessed as withdrawal threshold at 60 mg/kg, ip administered 2 weeks after surgery. It counts as functional, organism-based. On the set-up: dose 60 mg/kg. The essentials: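 Tail nerve injury rats (unilateral caudal trunk transection between S1 and S2 under enflurane) received a baseline test 2 weeks post-injury. They were then dosed at 60 mg/kg ip in methyl pyrrolidone/Tween 80/saline (1:1:8). Tail withdrawal to von Frey filaments was retested at 1, 3, 5 and 24 h. Versus baseline by one-way repeated-measures ANOVA with Bonferroni t-test.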

Assay [7] deals with Rattus norvegicus. The assay can be described thus: Anti-cold allodynic activity in rat assessed as tail withdrawal latency at 60 mg/kg, ip measured within cut-off time of 15 seconds for up to 24 hrs. The format is functional, organism-based. On the set-up: dose 60 mg/kg. The method, boiled down: (§1)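 At 2 weeks, after a baseline test, 60 mg/kg was given ip in methyl pyrrolidone/Tween 80/saline (1:1:8). Tail withdrawal latency to 4 °C (cold) or 40 °C (warm) water immersion was read at 1, 3, 5 and 24 h, with a 15 s cut-off. Versus baseline by repeated-measures ANOVA with Bonferroni t-test.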

For assay [8], the system named is Rattus norvegicus. Briefly: Anti-warm allodynic activity in rat assessed as tail withdrawal latency at 60 mg/kg, ip measured within cut-off time of 15 seconds for up to 24 hrs. Set-up: dose 60 mg/kg. The format is functional, organism-based. The essentials: as §1
Assay [9] relates to Rattus norvegicus. Briefly: Analgesic activity against formalin-induced inflammatory pain in rat assessed as reduction of time spent on paw licking, shaking, biting at 60 ug, sc administered after 50 mins at 5 mins intervals(reference value: 334.21 +/- 51.10 seconds). The note with it: route subcutaneous.
Assay [10] concerns the target T1, Voltage-dependent T-type calcium channel subunit alpha-1G. Briefly: Inhibition of T-type Cav3.1 channel.
In assay [11] the target is Voltage-dependent T-type calcium channel subunit alpha-1H (Homo sapiens, UniProt O95180). Briefly: Inhibition of T-type Cav3.2 channel.
Assay [12] deals with Voltage-dependent T-type calcium channel subunit alpha-1I (Homo sapiens, UniProt Q9P0X4). Briefly: Inhibition of T-type Cav3.3 channel.
Assay [13] deals with Rattus norvegicus. Briefly: Analgesic activity against formalin-induced inflammatory pain in rat assessed as reduction of time spent on paw licking, shaking or biting at 60 ug, sc administered after 50 mins at 5 mins intervals. The note with it: route subcutaneous.
Assay [14] in a line: Inhibition of L-type calcium channel.

Chain of Voltage-dependent N-type calcium channel subunit alpha-1B (Homo sapiens) (Q00975 whole entry, looked up): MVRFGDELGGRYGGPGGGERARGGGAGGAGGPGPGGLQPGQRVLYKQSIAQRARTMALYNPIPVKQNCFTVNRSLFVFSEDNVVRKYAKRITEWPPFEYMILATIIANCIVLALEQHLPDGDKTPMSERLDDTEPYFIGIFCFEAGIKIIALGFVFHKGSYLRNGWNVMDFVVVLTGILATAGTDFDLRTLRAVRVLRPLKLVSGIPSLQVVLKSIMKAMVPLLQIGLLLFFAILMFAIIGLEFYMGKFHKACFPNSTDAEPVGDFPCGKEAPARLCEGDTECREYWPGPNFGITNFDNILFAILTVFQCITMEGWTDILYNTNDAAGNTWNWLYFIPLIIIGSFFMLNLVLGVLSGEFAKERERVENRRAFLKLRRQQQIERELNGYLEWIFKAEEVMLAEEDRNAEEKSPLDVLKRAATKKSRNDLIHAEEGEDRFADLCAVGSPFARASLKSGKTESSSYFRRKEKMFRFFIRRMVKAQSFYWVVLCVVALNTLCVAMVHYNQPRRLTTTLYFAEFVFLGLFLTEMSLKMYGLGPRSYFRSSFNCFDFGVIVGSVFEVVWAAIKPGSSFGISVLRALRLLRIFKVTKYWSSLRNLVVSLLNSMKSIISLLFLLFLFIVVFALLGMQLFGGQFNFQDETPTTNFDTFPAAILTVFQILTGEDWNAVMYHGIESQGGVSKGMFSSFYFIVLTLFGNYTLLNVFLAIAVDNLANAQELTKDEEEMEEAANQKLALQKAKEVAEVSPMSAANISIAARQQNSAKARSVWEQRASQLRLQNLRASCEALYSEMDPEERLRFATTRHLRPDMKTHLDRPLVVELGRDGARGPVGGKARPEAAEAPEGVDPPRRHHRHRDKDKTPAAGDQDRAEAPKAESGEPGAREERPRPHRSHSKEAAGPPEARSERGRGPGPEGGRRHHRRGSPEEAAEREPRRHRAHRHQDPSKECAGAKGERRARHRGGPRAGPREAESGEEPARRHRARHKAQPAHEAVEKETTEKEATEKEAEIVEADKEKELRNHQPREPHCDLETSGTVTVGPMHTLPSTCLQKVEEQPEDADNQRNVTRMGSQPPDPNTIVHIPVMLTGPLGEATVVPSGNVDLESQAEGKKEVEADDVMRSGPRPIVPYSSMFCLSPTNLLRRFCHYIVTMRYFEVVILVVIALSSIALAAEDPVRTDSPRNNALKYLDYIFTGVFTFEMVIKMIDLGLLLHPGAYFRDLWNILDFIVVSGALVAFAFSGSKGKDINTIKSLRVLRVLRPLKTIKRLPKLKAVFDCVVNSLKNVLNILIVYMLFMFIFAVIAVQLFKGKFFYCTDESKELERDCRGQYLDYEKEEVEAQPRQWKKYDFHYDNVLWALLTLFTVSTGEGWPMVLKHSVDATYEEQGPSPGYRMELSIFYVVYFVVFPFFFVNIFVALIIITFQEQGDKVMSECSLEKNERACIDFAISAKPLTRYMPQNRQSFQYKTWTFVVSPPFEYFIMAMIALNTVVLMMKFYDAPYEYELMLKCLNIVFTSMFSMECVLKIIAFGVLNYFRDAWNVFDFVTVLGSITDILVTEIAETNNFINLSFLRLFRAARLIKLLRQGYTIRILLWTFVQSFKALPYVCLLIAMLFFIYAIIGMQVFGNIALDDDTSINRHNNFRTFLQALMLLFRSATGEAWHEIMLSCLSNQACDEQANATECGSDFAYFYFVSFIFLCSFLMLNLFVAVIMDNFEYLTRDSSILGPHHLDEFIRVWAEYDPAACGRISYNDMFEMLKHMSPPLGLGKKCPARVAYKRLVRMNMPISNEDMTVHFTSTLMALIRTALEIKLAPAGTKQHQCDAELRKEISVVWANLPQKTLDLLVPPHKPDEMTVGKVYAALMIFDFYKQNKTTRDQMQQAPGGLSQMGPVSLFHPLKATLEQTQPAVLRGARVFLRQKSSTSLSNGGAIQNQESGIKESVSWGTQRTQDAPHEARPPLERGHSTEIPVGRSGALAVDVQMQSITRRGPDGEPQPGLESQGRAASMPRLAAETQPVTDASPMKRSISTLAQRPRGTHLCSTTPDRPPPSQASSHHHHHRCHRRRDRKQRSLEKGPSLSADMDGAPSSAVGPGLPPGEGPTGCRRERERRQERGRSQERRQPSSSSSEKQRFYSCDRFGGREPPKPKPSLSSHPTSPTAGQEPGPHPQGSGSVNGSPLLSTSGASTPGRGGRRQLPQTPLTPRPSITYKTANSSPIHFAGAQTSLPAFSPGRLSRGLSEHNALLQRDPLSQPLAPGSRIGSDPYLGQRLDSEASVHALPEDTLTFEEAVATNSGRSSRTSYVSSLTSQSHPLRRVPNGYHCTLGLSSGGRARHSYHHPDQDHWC
T1 sequence (O43497 whole entry): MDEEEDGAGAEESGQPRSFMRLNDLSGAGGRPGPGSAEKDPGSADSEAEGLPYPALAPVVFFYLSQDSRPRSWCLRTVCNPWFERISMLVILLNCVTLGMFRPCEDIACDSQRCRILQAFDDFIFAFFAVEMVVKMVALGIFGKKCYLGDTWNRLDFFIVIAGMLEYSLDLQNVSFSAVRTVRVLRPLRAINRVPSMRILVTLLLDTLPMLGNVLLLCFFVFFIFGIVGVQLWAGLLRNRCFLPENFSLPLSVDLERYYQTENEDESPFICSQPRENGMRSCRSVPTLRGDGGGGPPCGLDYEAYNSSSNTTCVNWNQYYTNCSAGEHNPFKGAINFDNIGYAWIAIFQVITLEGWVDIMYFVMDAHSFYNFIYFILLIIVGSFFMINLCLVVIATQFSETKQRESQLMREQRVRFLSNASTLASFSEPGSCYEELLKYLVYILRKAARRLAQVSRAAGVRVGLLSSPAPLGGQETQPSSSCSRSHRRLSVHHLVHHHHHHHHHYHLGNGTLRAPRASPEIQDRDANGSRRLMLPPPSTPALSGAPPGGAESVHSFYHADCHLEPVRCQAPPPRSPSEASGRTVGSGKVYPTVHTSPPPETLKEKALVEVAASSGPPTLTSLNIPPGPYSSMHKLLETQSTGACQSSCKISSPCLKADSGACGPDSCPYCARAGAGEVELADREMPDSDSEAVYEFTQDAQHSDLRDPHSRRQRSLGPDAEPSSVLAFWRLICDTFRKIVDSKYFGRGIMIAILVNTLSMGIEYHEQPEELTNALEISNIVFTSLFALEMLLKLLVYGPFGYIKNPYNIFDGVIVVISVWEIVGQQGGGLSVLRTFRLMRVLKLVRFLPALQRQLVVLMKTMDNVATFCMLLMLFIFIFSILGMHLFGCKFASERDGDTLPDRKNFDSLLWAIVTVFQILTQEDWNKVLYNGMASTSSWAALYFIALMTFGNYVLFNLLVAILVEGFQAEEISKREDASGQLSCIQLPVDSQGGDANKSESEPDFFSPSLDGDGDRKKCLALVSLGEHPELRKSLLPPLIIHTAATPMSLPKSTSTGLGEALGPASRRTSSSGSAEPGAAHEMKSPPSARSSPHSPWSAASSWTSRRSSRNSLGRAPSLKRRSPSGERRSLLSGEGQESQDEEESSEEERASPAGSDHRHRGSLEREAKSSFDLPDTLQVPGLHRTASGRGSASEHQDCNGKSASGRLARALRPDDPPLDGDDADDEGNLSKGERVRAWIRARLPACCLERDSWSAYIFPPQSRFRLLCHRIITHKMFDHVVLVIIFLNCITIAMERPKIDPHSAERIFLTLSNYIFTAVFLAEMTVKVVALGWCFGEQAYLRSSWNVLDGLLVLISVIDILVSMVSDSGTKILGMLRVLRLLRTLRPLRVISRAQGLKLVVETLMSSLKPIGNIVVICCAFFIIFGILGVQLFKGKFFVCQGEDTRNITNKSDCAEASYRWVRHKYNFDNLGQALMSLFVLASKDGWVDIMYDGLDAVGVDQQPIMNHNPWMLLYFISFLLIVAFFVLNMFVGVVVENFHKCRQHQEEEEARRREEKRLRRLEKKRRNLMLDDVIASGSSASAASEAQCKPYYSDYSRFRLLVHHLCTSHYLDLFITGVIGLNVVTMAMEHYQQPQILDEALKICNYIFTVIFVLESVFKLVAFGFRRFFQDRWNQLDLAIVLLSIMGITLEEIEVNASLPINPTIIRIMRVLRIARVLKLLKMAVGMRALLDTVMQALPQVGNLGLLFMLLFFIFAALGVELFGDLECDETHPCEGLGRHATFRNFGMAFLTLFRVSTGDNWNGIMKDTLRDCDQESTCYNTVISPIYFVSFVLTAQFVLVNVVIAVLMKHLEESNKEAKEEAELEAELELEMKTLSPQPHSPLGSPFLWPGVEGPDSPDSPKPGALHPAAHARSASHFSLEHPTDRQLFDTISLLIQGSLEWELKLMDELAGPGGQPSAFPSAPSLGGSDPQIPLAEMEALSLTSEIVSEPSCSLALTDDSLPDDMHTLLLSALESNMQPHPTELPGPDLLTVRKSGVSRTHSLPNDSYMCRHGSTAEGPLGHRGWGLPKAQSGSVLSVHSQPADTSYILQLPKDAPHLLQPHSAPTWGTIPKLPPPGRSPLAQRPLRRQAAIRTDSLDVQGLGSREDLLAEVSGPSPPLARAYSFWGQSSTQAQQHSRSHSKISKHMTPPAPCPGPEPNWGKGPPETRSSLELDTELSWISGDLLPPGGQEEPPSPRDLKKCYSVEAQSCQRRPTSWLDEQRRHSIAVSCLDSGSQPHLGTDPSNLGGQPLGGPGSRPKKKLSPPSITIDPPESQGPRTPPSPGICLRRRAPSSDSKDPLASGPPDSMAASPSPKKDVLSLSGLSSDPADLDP

For the molecule `CCNCCCC(=O)N1CCN(C(c2ccccc2)c2ccc(Cl)cc2)CC1` (stereo not drawn), the inhibition in assay [1] was found to be 20%. Also, the IC50 in [2] stood at 420 nM.

With `CC(C)c1ccc(CNCCCC(=O)N2CCN(C(c3ccccc3)c3ccc(Cl)cc3)CC2)cc1` (stereo not drawn), the inhibition in [1] is 80.2%; in [3], 80%. Besides, the IC50 in assay [2] was 280 nM.

On to `O=C(CCCNCc1ccc([N+](=O)[O-])cc1)N1CCN(C(c2ccccc2)c2ccc(Cl)cc2)CC1` (stereo not drawn), for which the inhibition in assay [1] is 88.8%; in [3] it was 80%. Further, the IC50 in assay [2] is 600 nM.

`O=c1[nH]c2ccccc2n1C1CCN(CCCC(c2ccc(F)cc2)c2ccc(F)cc2)CC1` came in with an INH in assay [4] of 40 nM.

`O=C(CCCNCC1CCCCC1)N1CCN(C(c2ccccc2)c2ccc(Cl)cc2)CC1` (stereo not drawn): the inhibition in assay [1] is 84.9%; in assay [3], 80%. Besides, the IC50 in assay [2] came out at 190 nM. Further, the Time is 1.8 s in the assay with Rattus norvegicus [5] and 24.32 s in the assay on Rattus norvegicus [9]. Also, in the assay with Rattus norvegicus [6], the result was inactive. Besides, the outcome with Rattus norvegicus [7] and in the assay on Rattus norvegicus [8] was Active.

Take `Fc1ccc(C(c2ccc(F)cc2)N2CCN(C/C=C/c3ccccc3)CC2)cc1` [FLUNARIZINE]: the Kd in assay [10] came to 530 nM; in [11], 3600 nM; in [12], 840 nM.

Consider `O=C(CCCNCc1c(Cl)cccc1Cl)N1CCN(C(c2ccccc2)c2ccc(Cl)cc2)CC1` (stereo not drawn), for which, in [1], the inhibition was 78.4%. For the same molecule, the IC50 in assay [2] stood at 1020 nM.

On to `NCC1(CC(=O)O)CCCCC1`, for which the result with Rattus norvegicus [6], with Rattus norvegicus [7] and in the assay with Rattus norvegicus [8] was Active.

As for `NCCCC(=O)N1CCN(C(c2ccccc2)c2ccc(Cl)cc2)CC1` (stereo not drawn), the inhibition in assay [1] is 10%. In addition, the IC50 in assay [2] is 3710 nM. Further, the Time with Rattus norvegicus [5] is 2.41 s; in the assay on Rattus norvegicus [13] it was 62.57 s. The result with Rattus norvegicus [6], with Rattus norvegicus [7] and in the assay on Rattus norvegicus [8] was Active.

`CC(C)CNCCCC(=O)N1CCN(C(c2ccccc2)c2ccc(Cl)cc2)CC1` (stereo not drawn): in assay [1], the inhibition was 13.3%. The IC50 in assay [2] came to 360 nM.

Turning to `CN(C)c1ccc(CNCCCC(=O)N2CCN(C(c3ccccc3)c3ccc(Cl)cc3)CC2)cc1` (stereo not drawn), the inhibition in assay [1] worked out at 10.8%. Moreover, the IC50 in assay [2] worked out at 2320 nM.

Consider `O=C(CCCNCc1ccccc1)N1CCN(C(c2ccccc2)c2ccc(Cl)cc2)CC1` (stereo not drawn), for which the inhibition in assay [1] worked out at 69.8%. Besides, in assay [2], the IC50 amounted to 1670 nM.

Regarding `COc1ccc(CNCCCC(=O)N2CCN(C(c3ccccc3)c3ccc(Cl)cc3)CC2)cc1` (stereo not drawn), the inhibition in assay [1] is 49.6%. For the same molecule, in [2], the IC50 came to 16100 nM.

In the case of `COCC(=O)O[C@]1(CCN(C)CCCc2nc3ccccc3[nH]2)CCc2cc(F)ccc2[C@@H]1C(C)C` [MIBEFRADIL], in assay [14], the IC50 was 10000 nM.

For `CCC(CC)CNCCCC(=O)N1CCN(C(c2ccccc2)c2ccc(Cl)cc2)CC1` (stereo not drawn), in assay [1], the inhibition came to 16.8%. In addition, the IC50 in assay [2] was 1540 nM.
